Screens as filed in PubChem BioAssay.
SENP1 inh: SENP1 (human) catalytic domain inhibition. Q9P0U3. recombinant SENP1 catalytic domain, CyPet-SUMO1-YPet FRET cleavage. inhibition, % at 10 µM. 360,000 tested, 0.21% active;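 active means inhibition at least 30% at 10 µM, raw YFP signal under a set limit, fluorescence ratio 0.5 to 1.5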
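Material – human SENP1 catalytic domain · Input – SENP1 enzyme, 20 pM final · Compound dosing – single concentration of 10 µM compound, 0.5% DMSO final · Timing – enzyme reaction for 50 min at room temperature, dark · Measured by – FRET fluorescence in CFP and YFP emission channels · Control set – no-enzyme wells low, DMSO-plus-enzyme wells high control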
FAS TE block: inhibitors of human fatty acid synthase thioesterase domain | 360,000 tested, 0.67% active | recombinant FAS-TE, OMFH fluorogenic substrate, fluorescence endpoint | AID 602261 | inhibition, % at 15 µM | P49327;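 active means compounds whose normalised, plate-corrected inhibition of enzyme fluorescence in the single-dose primary screen is 50% or more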
iPSC survival up: enhancers of human iPSC single-cell survival; 360,000 tested, 0.044% active; hiPSC single-cell survival, ATPlite luminescence; 100% = ROCK inhibitor wells, 0% = DMSO; survival enhancement, % at 20 µM; in the data active means survival enhancement above about 18%;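 further: cells exposed to compounds for 16 hours before the ATP read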
ABCB6 inh MLPCN: inhibitors of human ABC transporter ABCB6 | Q9NP58 | K562-ABCB6 porphyrin accumulation, flow cytometry, 1 h; stronger effect = lower value | fluorescence ratio to DMSO, % at 10 µM | 360,000 tested, 0.19% active | AID 602162;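 active means fluorescence ratio to DMSO below 75%, the collection mean minus 3 SD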;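 further: signal is porphyrin accumulated inside mitochondria; lower ratio means ABCB6 inhibition with less porphyrin fluorescence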
Target sequence (Q9NP58 whole entry, looked up): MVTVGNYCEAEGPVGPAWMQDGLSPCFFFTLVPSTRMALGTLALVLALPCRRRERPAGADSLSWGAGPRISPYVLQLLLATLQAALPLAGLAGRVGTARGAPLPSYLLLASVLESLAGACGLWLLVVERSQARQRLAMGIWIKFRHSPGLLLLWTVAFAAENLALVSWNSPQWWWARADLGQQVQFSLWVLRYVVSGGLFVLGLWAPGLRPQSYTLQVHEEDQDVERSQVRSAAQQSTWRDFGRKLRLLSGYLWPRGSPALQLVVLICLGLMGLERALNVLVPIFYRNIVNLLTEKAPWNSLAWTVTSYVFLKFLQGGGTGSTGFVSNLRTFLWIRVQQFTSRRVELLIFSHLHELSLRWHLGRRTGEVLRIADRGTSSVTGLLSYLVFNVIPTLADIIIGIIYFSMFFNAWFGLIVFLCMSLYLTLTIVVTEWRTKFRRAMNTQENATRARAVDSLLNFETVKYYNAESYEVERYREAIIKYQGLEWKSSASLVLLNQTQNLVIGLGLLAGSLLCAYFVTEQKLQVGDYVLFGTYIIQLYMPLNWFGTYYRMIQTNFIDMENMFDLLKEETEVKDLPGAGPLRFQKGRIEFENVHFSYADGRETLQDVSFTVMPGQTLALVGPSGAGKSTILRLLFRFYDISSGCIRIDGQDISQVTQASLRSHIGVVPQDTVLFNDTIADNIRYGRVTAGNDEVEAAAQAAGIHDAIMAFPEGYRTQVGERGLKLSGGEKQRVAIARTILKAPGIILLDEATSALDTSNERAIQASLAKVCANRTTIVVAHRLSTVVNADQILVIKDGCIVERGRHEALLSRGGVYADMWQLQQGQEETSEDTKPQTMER
FAS-TE inh conf: FAS thioesterase (human) inhibition, confirmation | AID 624325 | shares compounds with FAS TE block | recombinant FAS-TE, OMFH fluorogenic substrate, fluorescence | inhibition, % at 15 µM | 2,300 tested, 45% active;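 active means compounds inhibiting the enzyme by at least 50% at 15 µM in any one of the replicates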
Hits are given with their value. A selection: hits, their analogues and other compounds. The true share with any hit is near 1.1%.

For COc1cc2c(cc1NC(=O)COC(=O)[C@@H](NS(=O)(=O)c1ccccc1)C(C)C)oc1ccccc12 the results were SENP1 inh inactive, FAS TE block 67, iPSC survival up inactive, ABCB6 inh MLPCN inactive and FAS-TE inh conf inactive.
For COc1cc(OC)cc(C(=O)Nc2cccc(C(C)=O)c2)c1 the results were SENP1 inh inactive, FAS TE block inactive, iPSC survival up inactive and ABCB6 inh MLPCN inactive.
Cc1ccc(C(=O)NCC(=O)NCC(=O)OCc2ccc(Oc3ccc([N+](=O)[O-])cc3)cc2)cc1 was read as SENP1 inh inactive, FAS TE block inactive, iPSC survival up inactive and ABCB6 inh MLPCN inactive.
Screening O=C1NC[C@@H](c2ccccc2)OC(=O)[C@@H](Cc2ccc(F)cc2)C/C=C\C[C@@H]1CC(=O)N(CCO)Cc1ccccc1 returned SENP1 inh inactive, FAS TE block inactive, iPSC survival up inactive and ABCB6 inh MLPCN inactive.
`Cc1ccc(S(=O)(=O)N2CCC[C@H]2C(=O)OCC(=O)Nc2ccc3c(c2)OCO3)cc1` gave SENP1 inh inactive, FAS TE block inactive, iPSC survival up inactive and ABCB6 inh MLPCN inactive.
For COc1cccc(Nc2nc(-c3cccs3)nc3ccccc23)c1 the results were SENP1 inh inactive, FAS TE block 51.0, iPSC survival up inactive, ABCB6 inh MLPCN inactive and FAS-TE inh conf inactive.
For N/C(=N\c1nc2c(c(=O)[nH]1)CCCC2)Nc1ccccc1Sc1ccccc1 the results were SENP1 inh inactive, FAS TE block 51, iPSC survival up inactive, ABCB6 inh MLPCN inactive and FAS-TE inh conf inactive.
Screening Cc1ccc(-c2nnc(SCC(=O)N/N=C/c3c(C)nn(-c4ccccc4)c3C)n2-c2ccc(C)cc2)cc1 returned SENP1 inh inactive, FAS TE block 61.6, iPSC survival up inactive, ABCB6 inh MLPCN inactive and FAS-TE inh conf inactive.
`COc1ccc([C@H]2CC(=O)C=C(c3ccc(F)nc3)C2)cc1OC` gave SENP1 inh inactive, FAS TE block inactive, iPSC survival up inactive and ABCB6 inh MLPCN inactive.
Screening CCOC(=O)N1CCN(S(=O)(=O)c2ccc(C(=O)NNc3nc4c(C)cc(C)cc4s3)cc2)CC1 returned SENP1 inh inactive, FAS TE block inactive, iPSC survival up inactive and ABCB6 inh MLPCN inactive.
`COC(=O)c1cc(S(=O)(=O)N2CCN(c3ccccc3)CC2)c[nH]1` gave SENP1 inh inactive, FAS TE block inactive, iPSC survival up inactive and ABCB6 inh MLPCN inactive.
For Cc1ccc(C(=O)CC2C(=O)N(c3ccccc3)C(=S)N2c2ccccc2)cc1 (stereo not drawn) the results were SENP1 inh inactive, FAS TE block 52.8, iPSC survival up inactive, ABCB6 inh MLPCN inactive and FAS-TE inh conf inactive.
For O=C(NCC1CCCCC1)c1ccc([N+](=O)[O-])cc1 the results were SENP1 inh inactive, FAS TE block inactive, iPSC survival up inactive and ABCB6 inh MLPCN inactive.
For OC1CN=C2C=CC=CN2C1 (stereo not drawn) the results were SENP1 inh inactive, FAS TE block inactive, iPSC survival up inactive and ABCB6 inh MLPCN inactive.
Cc1ccc(S(=O)(=O)N2CCOCC2)cc1NC(=O)CSc1nc2ccccc2c(=O)n1Cc1ccccc1 was read as SENP1 inh inactive, FAS TE block 50, iPSC survival up inactive, ABCB6 inh MLPCN inactive and FAS-TE inh conf inactive.
COc1ccc2c(c1)[C@H]1[C@H](CO2)[C@H](c2ccccc2)[C@]2(C)C(=O)Nc3cc(F)ccc3C(=O)N12 was read as SENP1 inh inactive, FAS TE block 54, iPSC survival up inactive, ABCB6 inh MLPCN inactive and FAS-TE inh conf inactive.
COc1ccc(NC(=O)c2nc[nH]c2C(=O)N[C@H](C)c2ccccc2)cc1 was read as SENP1 inh inactive, FAS TE block 56, iPSC survival up inactive, ABCB6 inh MLPCN inactive and FAS-TE inh conf 50.
FC(F)(F)c1ccccc1Cc1c(-c2ccc(Cl)cc2)nc2ccc(Cl)cn12 was read as SENP1 inh inactive, FAS TE block inactive, iPSC survival up inactive and ABCB6 inh MLPCN inactive.
For CC1(C(=O)NS(=O)(=O)c2cccc(F)c2)CCN1C(=O)CCc1ccc(Cl)cc1Cl (stereo not drawn) the results were SENP1 inh inactive, FAS TE block inactive, iPSC survival up inactive and ABCB6 inh MLPCN inactive.
Cc1ccc(C)c(CN2C(=O)c3ccccc3S(=O)c3ccc(C(=O)N4CCN(c5ccccn5)CC4)cc32)c1 (stereo not drawn) was read as SENP1 inh inactive, FAS TE block 72.0, iPSC survival up inactive, ABCB6 inh MLPCN inactive and FAS-TE inh conf inactive.
`O=C(COc1ccc([N+](=O)[O-])cc1)N1CCc2ccccc2C1` gave SENP1 inh inactive, FAS TE block 70.2, iPSC survival up inactive, ABCB6 inh MLPCN inactive and FAS-TE inh conf 82.9.
Screening O=C(C[C@H]1C[C@H](C(=O)N2CCOCC2)[C@@]2(CCC3CCCC3)c3[nH]c4ccc(Cl)cc4c3CCN2C1=O)NCCc1ccccn1 returned SENP1 inh inactive, FAS TE block 82.8, iPSC survival up inactive, ABCB6 inh MLPCN inactive and FAS-TE inh conf 92.5.
`COc1ccccc1NS(=O)(=O)c1cc(NC(=O)c2sccc2C)ccc1N1CCCC1` gave SENP1 inh inactive, FAS TE block 58.4, iPSC survival up inactive, ABCB6 inh MLPCN inactive and FAS-TE inh conf inactive.
Screening O=C(Cn1nc(-c2ccccc2)c2ccccc2c1=O)Nc1ccc(F)cc1 returned SENP1 inh inactive, FAS TE block inactive, iPSC survival up inactive and ABCB6 inh MLPCN inactive.
For CN1CCC(N2CCN(C3CN(Cc4ccc(F)cc4)S(=O)(=O)C3)CC2)CC1 (stereo not drawn) the results were SENP1 inh inactive, FAS TE block inactive, iPSC survival up inactive and ABCB6 inh MLPCN inactive.
Screening O=C1Nc2cc(Cl)c(Cl)cc2N(O)N1c1ccc(Cl)c(Cl)c1 returned SENP1 inh inactive, FAS TE block 62, iPSC survival up inactive, ABCB6 inh MLPCN inactive and FAS-TE inh conf 67.
`O=C(CSc1nccc(=O)[nH]1)Nc1cccc2ccccc12` gave SENP1 inh inactive, FAS TE block inactive, iPSC survival up inactive and ABCB6 inh MLPCN inactive.
For CCOc1ccc(NC(=O)CN(C)C(=O)c2ccc(-c3ccc(C(C)=O)cc3)o2)cc1OCC the results were SENP1 inh inactive, FAS TE block inactive, iPSC survival up inactive and ABCB6 inh MLPCN inactive.
For O=C(Nc1nc(-c2ccccc2)c(-c2ccccc2)s1)c1ccc(S(=O)(=O)N2CCCC2)cc1 the results were SENP1 inh inactive, FAS TE block 67.2, iPSC survival up inactive, ABCB6 inh MLPCN inactive and FAS-TE inh conf inactive.
N#Cc1cc2nc(O)c(O)nc2cc1[N+](=O)[O-] was read as SENP1 inh inactive, FAS TE block 52, iPSC survival up inactive, ABCB6 inh MLPCN inactive and FAS-TE inh conf 56.
For O=C(Nc1cccc([N+](=O)[O-])c1)Nc1ccc2c(c1)CCC2 the results were SENP1 inh inactive, FAS TE block 53, iPSC survival up inactive, ABCB6 inh MLPCN inactive and FAS-TE inh conf inactive.
CC(C)c1cc(C(=O)NNC(=S)NCc2ccco2)c(O)c(C(C)C)c1 was read as SENP1 inh inactive, FAS TE block inactive, iPSC survival up inactive and ABCB6 inh MLPCN inactive.
